Data set [1] has as its system Mycobacterium tuberculosis. Kind of data set: Antibacterial activity against Mycobacterium tuberculosis Erdman harboring pFCA-LuxAB plasmid infected in female BALB/c mouse model assessed as log reduction in bacterial burden in lung at 400 mg/kg, SC administered once daily for 12 days starting from day 7 and measured 3 days post last treatment relative to untreated control. The data set is classed as functional. The conditions noted are these: time 15 day. A digest of the protocol: (§1)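 BALB/c mice given a low-dose aerosol infection with M. tuberculosis Erdman pFCA-LuxAB. Dosing ran once daily for 12 consecutive days from day 7 post-infection: 10 mg/kg orally or 400 mg/kg, as the line states. Lung bacterial burden (log10 CFU) was compared with untreated control, six mice per group.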

Data set [2] in a line: Drug uptake in female BALB/c mouse plasma infected with Mycobacterium tuberculosis Erdman harboring pFCA-LuxAB plasmid at 400 mg/kg, SC measured after 15 mins. It is filed as ADME, organism-based. The conditions noted are these: in vivo, 0.25 h. A digest of the protocol: (§2)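 Plasma was sampled from infected BALB/c mice in the acute efficacy study 15 min and 8 h after a 400 mg/kg dose. Parent drug and prodrug levels were each quantified in the prodrug-treated and parent-treated groups.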

Data set [3] can be described thus: Drug uptake in female BALB/c mouse plasma infected with Mycobacterium tuberculosis Erdman harboring pFCA-LuxAB plasmid at 400 mg/kg, SC measured after 8 hrs. It is filed as ADME, organism-based. Conditions: in vivo; call rule not given here. The method, boiled down: as §2
Data set [4] can be described thus: Prodrug conversion in female BALB/c mouse plasma infected with Mycobacterium tuberculosis Erdman harboring pFCA-LuxAB plasmid assessed as 2-(5-chloropyridin-2-yl)-N-((2R,4R,4aS,5aR,6S,7S,8R,9S,9aR,10aS)-4a,7,9-trihydroxy-2-methyl-6,8-bis(methylamino)decahydro-2H-benzo[b]pyrano[2,3-e][1,4]dioxin-4-yl)acetamide formation at 400 mg/kg, SC measured after 15 mins. The data set is classed as ADME, organism-based. The conditions noted are these: in vivo, 0.25 h. A digest of the protocol: as §2

Data set [5] can be described thus: Prodrug conversion in female BALB/c mouse plasma infected with Mycobacterium tuberculosis Erdman harboring pFCA-LuxAB plasmid assessed as 2-(5-chloropyridin-2-yl)-N-((2R,4R,4aS,5aR,6S,7S,8R,9S,9aR,10aS)-4a,7,9-trihydroxy-2-methyl-6,8-bis(methylamino)decahydro-2H-benzo[b]pyrano[2,3-e][1,4]dioxin-4-yl)acetamide formation at 400 mg/kg, SC measured after 8 hrs. The data set is classed as ADME, organism-based. The conditions noted are these: in vivo. The method, boiled down:
as §2

For data set [6], the system named is Mycobacterium tuberculosis. Kind of data set: Antibacterial activity against Mycobacterium tuberculosis Erdman harboring pFCA-LuxAB plasmid infected in female BALB/c mouse model assessed as log reduction in bacterial burden in lung at 10 mg/kg, po administered once daily for 12 days starting from day 7 and measured 3 days post last treatment relative to untreated control. It is filed as functional. Conditions: time 15 day. The method, boiled down:
as §1

In the case of `CN[C@@H]1[C@H](O)[C@H](NC)[C@H]2O[C@]3(O)[C@H](O[C@@H]2[C@H]1O)O[C@H](C)C[C@H]3NC(=O)Cc1ccc(O)cn1`, the “log(activity)” value in data set [1] was determined as 1.13. The Drug uptake result in data set [2] and in data set [3] was “Active” each time.

On to `CN[C@@H]1[C@H](O)[C@H](NC)[C@H]2O[C@]3(O)[C@H](O[C@@H]2[C@H]1O)O[C@H](C)C[C@H]3NC(=O)Cc1ccc(OP(=O)(O)O)cn1`, for which the “log(activity)” value in data set [1] was 1.11. Besides, the Drug metabolism entry in data set [4] and in data set [5] was “metabolite_detected” each time. For the same molecule, the Drug uptake entry in data set [2] is on record as “Active”.

Consider `CO[C@H]1/C=C/O[C@@]2(C)Oc3c(C)c(O)c4c(O)c(c(/C=N/N5CCN(C)CC5)c(O)c4c3C2=O)NC(=O)/C(C)=C\C=C\[C@H](C)[C@H](O)[C@@H](C)[C@@H](O)[C@@H](C)[C@H](OC(C)=O)[C@@H]1C` [RIFAMPIN], for which the “log(activity)” value in data set [6] was determined as 1.21.

Source of the values: ChEMBL document CHEMBL6092133, “Enhancing the therapeutic window for Spectinamide anti-tuberculosis Agents: Synthesis, Evaluation, and activation of phosphate prodrug 3408” (Bioorg Med Chem Lett, 2024).
